Source: ChEMBL document CHEMBL1828516, “Discovery of novel alkylated (bis)urea and (bis)thiourea polyamine analogues with potent antimalarial activities” (J Med Chem, 2011)
Active and inactive are the calls of the source. The rule behind the calls is not given here.

How the values were obtained:
[1] = system: Plasmodium falciparum; assay: Antimalarial activity against drug-sensitive Plasmodium falciparum 3D7 infected in human erythrocytes after 96 hrs by SYBR Green I-based fluorescence assay; assay type: functional, organism-based; details: 3D7, 96 h
Procedure, shortened: (§1)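 Ring-stage cultures synchronized with 10% D-sorbitol, grown in O+ human erythrocytes in RPMI-1640 with HEPES, hypoxanthine, glucose, gentamycin and Albumax II under 5% CO2/5% O2/90% N2 at 37°C. Compounds in DMSO (<0.013%), serially diluted, added at 1% parasitemia, 2% hematocrit. Static 96 h incubation, then SYBR Green I lysis buffer for 1 h in dark. Fluorescence at ex 485/em 538 nm.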

[2] = system: Plasmodium falciparum; assay: Antimalarial activity against […] Plasmodium falciparum HB3 infected in human erythrocytes after 96 hrs by SYBR Green I-based fluorescence assay; assay type: functional, organism-based; details: HB3, 96 h; procedure, shortened: as §1
[3] = system: Plasmodium falciparum; assay: Antimalarial activity against Plasmodium falciparum assessed as increase in 1N ring or trophozoite stage parasites at 2 times IC50 after 72 hrs by FITC-SYBR Green I-based flow cytometry; assay type: functional, organism-based
[4] = system: Plasmodium falciparum; assay: Antimalarial activity against Plasmodium falciparum 3D7 infected in human erythrocytes assessed as decrease in parasitemia at 2 times IC50 after 72 hrs by giemsa staining method; assay type: functional, organism-based
Procedure, shortened: (§2)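 P. falciparum 3D7 in O+ human erythrocytes, treated at 2xIC50 for 72 h. Parasitemia scored microscopically on Giemsa-stained smears, counting 100 parasites per slide 10x, alongside SYBR Green I DNA quantitation. Parasitemia compared at 0 h and 72 h. Three independent experiments in triplicate, mean ± S.E.; Student t-test, P<0.05.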

[5] = system: HepG2; assay: Cytotoxicity against human HepG2 cells after 48 hrs by lactate dehydrogenase assay; assay type: cell-based; details: hepg2, 48 h
Procedure, shortened: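 HepG2 cells in DMEM with 10% heat-inactivated FBS, 37°C, 5% CO2. Cells pelleted at 250xg, supernatant LDH activity read colorimetrically as NADH at 450 nm after 30 min at room temperature. Duplicate, at least two biological repeats, mean ± S.E.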

[6] = system: Plasmodium falciparum; assay: Resistance ratio of IC50 for Plasmodium falciparum W2 to IC50 for Plasmodium falciparum 3D7; assay type: functional
Procedure, shortened: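 Ratio of W2 IC50 to 3D7 IC50, both from the 96 h SYBR Green I fluorescence assay.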

[7] = Selectivity index, ratio of GI50 for human HepG2 cells to IC50 for Plasmodium falciparum 3D7; assay type: functional
[8] = system: Plasmodium falciparum; assay: Antimalarial activity against Plasmodium falciparum assessed as reduction in 2N schizont stage parasites at 2 times IC50 after 72 hrs by FITC-SYBR Green I-based flow cytometry; assay type: functional, organism-based
[9] = system: Plasmodium falciparum; assay: Antimalarial activity against Plasmodium falciparum assessed as inhibition of DNA replication at 2 times IC50 after 72 hrs by FITC-SYBR Green I-based flow cytometry; assay type: functional, organism-based
[10] = system: Plasmodium falciparum; assay: Antimalarial activity against Plasmodium falciparum assessed as reduction in >2N schizont stage parasites at 2 times IC50 after 72 hrs by FITC-SYBR Green I-based flow cytometry; assay type: functional, organism-based
[11] = system: Plasmodium falciparum; assay: Antimalarial activity against antifolate-resistant Plasmodium falciparum W2 infected in human erythrocytes after 96 hrs by SYBR Green I-based fluorescence assay; assay type: functional, organism-based; details: W2, 96 h; procedure, shortened: as §1
[12] = system: Trypanosoma brucei; assay: Antitrypanosomal activity against Trypanosoma brucei; assay type: functional, organism-based
[13] = system: Plasmodium falciparum; assay: Cytostatic activity against Plasmodium falciparum 3D7 infected in human erythrocytes at 2 times IC50 after 72 hrs by giemsa staining method; assay type: functional, organism-based; procedure, shortened: as §2
[14] = system: Plasmodium falciparum; assay: Antimalarial activity against Plasmodium falciparum assessed as inhibition of nuclear division measuring 1N ring or trophozoite stage parasites at 2 times IC50 after 72 hrs by FITC-SYBR Green I-based flow cytometry (reference value: 28 %); assay type: functional; set-up: scale not given: the % may be the effect or the level left
[15] = system: Plasmodium falciparum; assay: Antimalarial activity against Plasmodium falciparum assessed as inhibition of nuclear division measuring 2N schizont stage parasites at 2 times IC50 after 72 hrs by FITC-SYBR Green I-based flow cytometry (reference value: 38 %); assay type: functional; set-up: scale not given: the % may be the effect or the level left
[16] = system: Plasmodium falciparum; assay: Antimalarial activity against Plasmodium falciparum 3D7 infected in human erythrocytes assessed as decrease in parasitemia at 2 times IC50 up to 72 hrs by SYBR Green I-based fluorescence assay in the presence of putrescine; assay type: functional, organism-based
Procedure, shortened: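 Early-ring 3D7 cultures treated at 2xIC50 with 1 mM putrescine added after 24 h or 48 h, then incubated a further 24 or 48 h. Parasitemia followed over 72 h by SYBR Green I lysis fluorescence, as in the MSF assay. At least three biological repeats in duplicate, mean ± S.E.; two-way ANOVA, P<0.05.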

[17] = system: Plasmodium falciparum; assay: Antimalarial activity against Plasmodium falciparum assessed as inhibition of nuclear division measuring >2N schizont stage parasites at 2 times IC50 after 72 hrs by FITC-SYBR Green I-based flow cytometry (reference value: 34 %); assay type: functional; set-up: scale not given: the % may be the effect or the level left

Structure (SMILES) | IC50 [1] [nM] | IC50 [2] [nM] | Activity [3] | Activity [4] | GI50 [5] [nM] | Activity [8] | DNA replication inhibition (active/inactive) [9] | Activity [10] | IC50 [11] [nM] | other results
S=C(NCCCNCCCCCCCNCCCNC(=S)NC(c1ccccc1)c1ccccc1)NC(c1ccccc1)c1ccccc1 | 641 | 138 | – | – | – | – | – | – | – | –
CC(=N)NCCCNCCCCCCCNCCCNC(C)=N | – | 70300 | – | – | – | – | – | – | – | –
S=C(NCCCNCCCCNCCCNC(=S)NCCC(c1ccccc1)c1ccccc1)NCCC(c1ccccc1)c1ccccc1 | 528 | 1030 | – | – | – | – | – | – | – | –
Cl.Cl.O=C(NCCCNCCCCCCCNCCCNC(=O)NCCC(c1ccccc1)c1ccccc1)NCCC(c1ccccc1)c1ccccc1 | 144 | 200 | Active | Active | 23900 | Active | Active | Active | 163 | Ratio IC50 [6]: 1.13; Selectivity Index [7]: 166
O=C(NCCCNCCCCNCCCNC(=O)NCC(c1ccccc1)c1ccccc1)NCC(c1ccccc1)c1ccccc1 | 408 | – | – | – | – | – | – | – | – | –
Cl.Cl.O=C(NCCCNCCCCCCCNCCCNC(=O)NCC(c1ccccc1)c1ccccc1)NCC(c1ccccc1)c1ccccc1 | 100 | – | Active | Active | 33800 | Active | Active | Active | 140 | Ratio IC50 [6]: 1.4; Selectivity Index [7]: 338
O=C(NCCCNCCCCNCCCNC(=O)NCCC(c1ccccc1)c1ccccc1)NCCC(c1ccccc1)c1ccccc1 | 657 | 517 | – | – | – | – | – | – | – | –
O=C(NCCCNCCCNCCCNC(=O)NCCC(c1ccccc1)c1ccccc1)NCCC(c1ccccc1)c1ccccc1 | 653 | – | – | – | – | – | – | – | – | –
N=C(NCCCNCCCCCCCNCCCNC(=N)NC(=N)NCCC(c1ccccc1)c1ccccc1)NC(=N)NCCC(c1ccccc1)c1ccccc1 | 298 | 224 | – | – | – | – | – | – | – | IC50 [12]: 90 nM
S=C(NCCCNCCCCNCCCNC(=S)NCC(c1ccccc1)c1ccccc1)NCC(c1ccccc1)c1ccccc1 | 329 | 170 | Active | Active | 18900 | Active | Active | Active | 200 | –
O=C(NCCCNCCCCNCCCNC(=O)NC(c1ccccc1)c1ccccc1)NC(c1ccccc1)c1ccccc1 | 691 | – | – | – | – | – | – | – | – | –
O=C(NCCCNCCCCCCNCCCNC(=O)NCc1ccccc1)NCc1ccccc1 | 339 | – | – | – | – | – | – | – | – | –
Cl.Cl.O=C(NCCCNCCCCCCCNCCCNC(=O)NC(c1ccccc1)c1ccccc1)NC(c1ccccc1)c1ccccc1 | 131 | – | Active | Active | > 200000 | Active | Active | Active | 221 | Ratio IC50 [6]: 1.7; Selectivity Index [7]: >1500
S=C(NCCCNCCCNCCCNC(=S)NCC(c1ccccc1)c1ccccc1)NCC(c1ccccc1)c1ccccc1 | 1320 | 715 | – | – | – | – | – | – | – | –
CC(=N)NCCCNCCCCNCCCNC(C)=N | 80000 | 14200 | – | – | – | – | – | – | – | –
O=C(NCCCNCCCCNCCCNC(=O)NCc1ccccc1)NCc1ccccc1 | 3480 | > 1000 | – | – | – | – | – | – | – | –
Cl.Cl.S=C(NCCCNCCCCNCCCNC(=S)NCc1ccccc1)NCc1ccccc1 | 355 | – | inactive | inactive | > 200000 | inactive | inactive | inactive | 66 | Ratio IC50 [6]: 0.19; Selectivity Index [7]: >500; Activity [13]: Active

Structure (SMILES) | IC50 [1] [nM] | IC50 [2] [nM] | Activity [3] | Activity [4] | GI50 [5] [nM] | Activity [8] | DNA replication inhibition (active/inactive) [9] | Activity [10] | IC50 [11] [nM] | other results
CCCNC(=S)NCCCNCCCCCCNCCCNC(=S)NCCC | 425 | – | – | – | – | – | – | – | – | –
Cl.Cl.S=C(NCCCNCCCCCCNCCCNC(=S)NCc1ccccc1)NCc1ccccc1 | 106 | – | Active | Active | > 200000 | Active | Active | Active | 198 | Ratio IC50 [6]: 1.9; Selectivity Index [7]: >1500
Cl.Cl.S=C(NCCCNCCCCCCNCCCNC(=S)NC(c1ccccc1)c1ccccc1)NC(c1ccccc1)c1ccccc1 | 211 | – | Active | Active | > 200000 | Active | Active | Active | 256 | Ratio IC50 [6]: 1.2; Selectivity Index [7]: >500
S=C(NCCCNCCCNCCCNC(=S)NC(c1ccccc1)c1ccccc1)NC(c1ccccc1)c1ccccc1 | 1080 | 766 | – | – | – | – | – | – | – | –
CCCNC(=O)NCCCNCCCCCCNCCCNC(=O)NCCC | 14100 | – | – | – | – | – | – | – | – | –
Cl.Cl.S=C(NCCCNCCCCCCCNCCCNC(=S)NCC(c1ccccc1)c1ccccc1)NCC(c1ccccc1)c1ccccc1 | 405 | – | Active | Active | 24700 | Active | Active | Active | 183 | Activity [14]: 78%; Activity [15]: 20%; Activity [16]: Active; Activity [17]: 2%
S=C(NCCCNCCCCCCNCCCNC(=S)NCCC(c1ccccc1)c1ccccc1)NCCC(c1ccccc1)c1ccccc1 | 310 | – | – | – | – | – | – | – | – | –
Cl.Cl.S=C(NCCCNCCCCCCCNCCCNC(=S)NCCC(c1ccccc1)c1ccccc1)NCCC(c1ccccc1)c1ccccc1 | 253 | 256 | Active | Active | 24500 | Active | Active | Active | 147 | Ratio IC50 [6]: 0.58; Selectivity Index [7]: 97
S=C(NCCCNCCCNCCCNC(=S)NCCC(c1ccccc1)c1ccccc1)NCCC(c1ccccc1)c1ccccc1 | 1430 | 1640 | – | – | – | – | – | – | – | –
S=C(NCCCNCCCCCCNCCCNC(=S)Nc1ccccc1)Nc1ccccc1 | 846 | – | – | – | – | – | – | – | – | –
CC(=N)NCCCNCCCNCCCNC(C)=N | 147000 | 110000 | – | – | – | – | – | – | – | –
S=C(NCCCNCCCCCCNCCCNC(=S)NCC(c1ccccc1)c1ccccc1)NCC(c1ccccc1)c1ccccc1 | 436 | – | – | – | – | – | – | – | – | –
Cl.Cl.O=C(NCCCNCCCCCCNCCCNC(=O)Nc1ccccc1)Nc1ccccc1 | 88 | – | Active | Active | 619000 | Active | Active | Active | 26 | Ratio IC50 [6]: 0.3; Selectivity Index [7]: 7038
CCNC(=S)NCCCNCCCCCCNCCCNC(=S)NCC | 1350 | – | – | – | – | – | – | – | – | –
CCNC(=O)NCCCNCCCCCCNCCCNC(=O)NCC | > 15000 | – | – | – | – | – | – | – | – | –
S=C(NCCCNCCCCNCCCNC(=S)NC(c1ccccc1)c1ccccc1)NC(c1ccccc1)c1ccccc1 | 433 | 317 | – | – | – | – | – | – | – | –
